PubChem BioAssay
Active and inactive are the calls of the source.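 Rule for the calls, unless noted: active = viability loss from added drug above about 55%, and viability with drug at most 40%, in both replicates (limit read from the data, passing the limit was not always enough); inconclusive = both conditions met in only one replicate; inactive = neither replicate meets both conditions.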

Experiments:
[1] = reducers of endogenous Her2 protein level, primary screen, SKBR3 breast tumor cells, AlphaScreen, ATP viability (AID 461;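 active = Her2 level under about 52% in both replicate screens, with viability over 70% of control, limit read from the data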;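 for Her2 level: lower value means less Her2 protein in the cells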;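 for viability: percent of carrier control wells set as 100% viability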); settings: 18-24 h, measured here: SKBR3 viability, ATP luminescence, at 10 µM
[2] = molecular target: Receptor tyrosine-protein kinase erbB-2 (Homo sapiens) (UniProt P04626); test: as above; settings: 18-24 h, at 10 µM, stronger effect = lower value
Receptor tyrosine-protein kinase erbB-2 (Homo sapiens), sequence (P04626 whole entry, looked up): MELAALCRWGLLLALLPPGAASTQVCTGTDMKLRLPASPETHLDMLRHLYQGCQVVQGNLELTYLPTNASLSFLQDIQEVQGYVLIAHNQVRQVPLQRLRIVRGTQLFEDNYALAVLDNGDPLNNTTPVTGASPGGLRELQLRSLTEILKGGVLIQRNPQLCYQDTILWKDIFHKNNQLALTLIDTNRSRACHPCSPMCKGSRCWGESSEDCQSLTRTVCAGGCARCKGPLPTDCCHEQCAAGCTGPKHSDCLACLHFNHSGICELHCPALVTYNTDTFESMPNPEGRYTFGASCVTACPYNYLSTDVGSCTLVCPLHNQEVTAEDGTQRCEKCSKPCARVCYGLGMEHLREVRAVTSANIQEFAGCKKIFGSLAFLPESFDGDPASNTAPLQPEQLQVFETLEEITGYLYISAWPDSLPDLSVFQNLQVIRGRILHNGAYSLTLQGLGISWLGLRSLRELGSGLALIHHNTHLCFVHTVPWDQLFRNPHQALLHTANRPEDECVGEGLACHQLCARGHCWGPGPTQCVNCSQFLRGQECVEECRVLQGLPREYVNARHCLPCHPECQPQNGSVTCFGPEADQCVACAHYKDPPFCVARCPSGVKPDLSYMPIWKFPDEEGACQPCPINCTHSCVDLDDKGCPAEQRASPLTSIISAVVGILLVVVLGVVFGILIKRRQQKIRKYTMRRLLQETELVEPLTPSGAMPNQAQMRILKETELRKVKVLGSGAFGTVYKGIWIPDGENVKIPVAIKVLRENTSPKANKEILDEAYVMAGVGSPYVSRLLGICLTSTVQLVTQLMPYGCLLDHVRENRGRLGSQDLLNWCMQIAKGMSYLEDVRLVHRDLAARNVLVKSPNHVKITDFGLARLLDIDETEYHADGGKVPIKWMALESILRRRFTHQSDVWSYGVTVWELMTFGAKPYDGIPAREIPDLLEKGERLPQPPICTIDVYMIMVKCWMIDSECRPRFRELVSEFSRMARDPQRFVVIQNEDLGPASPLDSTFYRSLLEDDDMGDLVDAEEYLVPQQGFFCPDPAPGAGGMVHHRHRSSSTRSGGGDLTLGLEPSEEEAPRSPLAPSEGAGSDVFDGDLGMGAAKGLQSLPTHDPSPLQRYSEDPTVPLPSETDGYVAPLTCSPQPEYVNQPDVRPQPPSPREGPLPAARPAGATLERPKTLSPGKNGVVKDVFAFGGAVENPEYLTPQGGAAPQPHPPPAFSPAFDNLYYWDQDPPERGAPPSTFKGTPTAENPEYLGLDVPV

[3] = SK-BR-3 cell growth inhibitors, pilot screen, 24 h, human (AID 572;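 active = viability at or below 10% of carrier control in both of two separate runs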;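 note: compound exposure lasted between 18 and 24 h rather than exactly 24 h; 100% = carrier-treated control wells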); settings: SK-BR-3 viability, CellTiter-Glo luminescence, at 10 µM, stronger effect = lower value
[4] = HUVEC growth inhibition – cell-based, human, primary screen (AID 575;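 active = viability at or below 30% in both replicate assays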;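 note: 100% = median of untreated cell wells with 0.1% DMSO on each plate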); settings: HUVEC proliferation, CellTiter-Glo luminescence, 72 h; at 10 µM; stronger effect = lower value
How it was run: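 Assay system: primary human umbilical vein endothelial cells / Buffer or medium: endothelial basal medium with 2% FBS plus growth supplements / Compound dosing: one dose, 10 µM final, 0.1% DMSO / Timing: 72 h treatment at 37 °C / Signal: CTG luminescence / Benchmarks: 32 DMSO-only cell-control wells (high), 32 MePR drug-control wells (low) per plate / Plate: collagen-coated 384-well format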

[5] = growth inhibitors of H69AR lung tumor, primary screen, human, duplicate replicates (AID 580;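 active = viability at or under a set limit in both replicates, limit being median viability minus 3 SD, cut at about 48% in these data, passing the limit was not always enough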;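 note: 100% = mean luminescence of untreated wells and 0% = no signal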); settings: H69AR lung tumor cells viability, ATP luminescence, 72 h; at 10 µM; stronger effect = lower value
[6] = reversal of MRP1-mediated doxorubicin resistance, pilot screen, H69AR cells, doxorubicin co-treatment (AID 601); settings: CellTiter-Glo, 72 h, at 10 µM; for differential viability (reversal): stronger effect = higher value
[7] = 384-well plate pilot, post-Golgi transport modulator project, inhibition of yeast transport mutant growth (AID 636; in the data active = inhibition above about 31%); settings: absorbance 615 nm, about 18 h, stronger effect = higher value
[8] = growth suppression of yeast trafficking mutant, preliminary HTS, modulators of trafficking downstream of Golgi apparatus project, 1536-format plate, OD 615 nm (AID 637; in the data active = inhibition above about 30%); settings: yeast transport mutant growth, absorbance 615 nm, 18 h; stronger effect = higher value
[9] = H69AR cells + 2 uM doxorubicin, measured here: viability with 2 uM doxorubicin, stronger effect = lower value
[10] = H69AR cells, compound alone cytotoxicity

Row | Compound | viability [1] | Her2 level [2] | viability [3] | viability [4] | viability [5] | differential viability (reversal) ([6]; H69AR cells + 2 uM doxorubicin) | viability [6, 9] | viability [6, 10] | inhibition [7] | inhibition [8]
1 | Cc1cc(C)n2nc(SCC(=O)N(C)c3ccccc3)nc2n1 | 89.5% | 87% (inactive) | 89.5% (inactive) | 94.8% (inactive) | 104% (inactive) | 1.41% (inactive) | 102% | 104% | -7.57% (inactive) | 6.39% (inactive)
2 | C(#Cc1ccccc1)Cn1nnc2ccccc21 | 80.5% | 86.5% (inactive) | 80.5% (inactive) | 99% (inactive) | 83.1% (inactive) | 7.46% (inactive) | 75.6% | 83.1% | 0.9% (inactive) | 4.33% (inactive)
3 | COCCOC(=O)c1cc(C(=O)c2cc(F)ccc2O)coc1=N | 83.5% | 82.5% (inactive) | 83.5% (inactive) | 92% (inactive) | 91.1% (inactive) | -3.97% (inactive) | 95.1% | 91.1% | -1.56% (inactive) | -5.08% (inactive)
4 | Cc1nc2oc3c(NCc4ccccn4)ncnc3c2c2c1COC(C)(C)C2 | 90% | 89% (inactive) | 90% (inactive) | 85.9% (inactive) | 99.2% (inactive) | 7.06% (inactive) | 92.2% | 99.2% | -4.4% (inactive) | -1.59% (inactive)
5 | Cc1ccc(-c2cn3cccnc3n2)cc1NC(=O)c1ccc(Br)o1 | 95.5% | 86.5% (inactive) | 95.5% (inactive) | 97.6% (inactive) | 88.5% (inactive) | 8.45% (inactive) | 80% | 88.5% | -0.39% (inactive) | -7.46% (inactive)
6 | CC(CN1CCCCC1)OC(=O)c1ccc2c(c1)OCO2 (stereo not given) | 104% | 96% (inactive) | 104% (inactive) | 99.1% (inactive) | 94.1% (inactive) | 7.31% (inactive) | 86.8% | 94.1% | -4.4% (inactive) | 6.72% (inactive)
7 | Cc1ccc2[nH]c(=O)c(C(c3nnnn3CCc3ccccc3)N3CCOCC3)cc2c1 (stereo not given) | 86% | 87.5% (inactive) | 86% (inactive) | 76.9% (inactive) | 100% (inactive) | 12.1% (inactive) | 87.8% | 100% | -5.95% (inactive) | -0.49% (inactive)
8 | CCOC(=O)CSc1nn(C)c(=S)s1 | 97.5% | 106% (inactive) | 97.5% (inactive) | 73.2% (inactive) | 102% (inactive) | 7.25% (inactive) | 94.9% | 102% | -2.4% (inactive) | -1.5% (inactive)
9 | CN(C(=O)c1ccc(S(=O)(=O)NC2CCCC2)cc1)C1CCCCC1 | 101% | 87% (inactive) | 101% (inactive) | 103% (inactive) | 102% (inactive) | 9.82% (inactive) | 92.3% | 102% | -3.38% (inactive) | -7.54% (inactive)
10 | Nc1nc(CSc2nc3ccccc3[nH]2)nc(N2CCOCC2)n1 | 96% | 100% (inactive) | 96% (inactive) | 109% (inactive) | 92.8% (inactive) | 0.96% (inactive) | 91.9% | 92.8% | -0.13% (inactive) | -3.83% (inactive)
11 | CCCNC(=O)C1=C(C)C(=O)OC12CCC(C)CC2 (stereo not given) | 94.5% | 102% (inactive) | 94.5% (inactive) | 87.2% (inactive) | 95.3% (inactive) | 5.14% (inactive) | 90.2% | 95.3% | 2.27% (inactive) | 3.61% (inactive)
12 | COCCn1c(C)c(C(=O)O)sc1=S | 99% | 118% (inactive) | 99% (inactive) | 108% (inactive) | 104% (inactive) | 12.4% (inactive) | 91.3% | 104% | 0.79% (inactive) | -6.5% (inactive)
13 | Cc1[nH]c2c(C)cccc2c(=O)c1Br | 104% | 81% (inactive) | 104% (inactive) | 114% (inactive) | 91.9% (inactive) | 3.28% (inactive) | 88.7% | 91.9% | -6.93% (inactive) | 6.07% (inactive)
14 | COc1ccc(C(=O)N2CCN(C3CCCCC3)CC2)c(OC)c1 | 82.5% | 104% (inactive) | 82.5% (inactive) | 88.3% (inactive) | 95.3% (inactive) | 0.4% (inactive) | 94.9% | 95.3% | -2.53% (inactive) | 11.8% (inactive)
15 | CCn1c(SCC(=O)Nc2cc(C)on2)nc2sc3c(c2c1=O)CCCC3 | 91% | 76.5% (inactive) | 91% (inactive) | 84.5% (inactive) | 12.6% (active) | 2.02% (inactive) | 10.6% | 12.6% | -4.93% (inactive) | 7.78% (inactive)
16 | CC1Cc2ccccc2N1C(=O)CSc1nc2ccccc2n1CC(=O)N1CCOCC1 (stereo not given) | 97% | 91% (inactive) | 97% (inactive) | 94% (inactive) | 97.8% (inactive) | 7% (inactive) | 90.8% | 97.8% | -6.13% (inactive) | 3.77% (inactive)
17 | O=c1c2[nH]c3cccc(Cl)c3c2ncn1CCN1CCCCC1 | 103% | 83.5% (inactive) | 103% (inactive) | 101% (inactive) | 92.6% (inactive) | 4.01% (inactive) | 88.6% | 92.6% | -4.13% (inactive) | 0.49% (inactive)
18 | CC1CCC(NC(=O)C2CCN(c3cnccn3)CC2)CC1 (stereo not given) | 96% | 95% (inactive) | 96% (inactive) | 88.6% (inactive) | 92.5% (inactive) | 11.3% (inactive) | 81.2% | 92.5% | -1.76% (inactive) | -2.7% (inactive)
19 | Cc1ccc(CNC(=O)C2CC(=O)OC23CCCC3)c(C)c1 (stereo not given) | 86% | 100% (inactive) | 86% (inactive) | 96.5% (inactive) | 106% (inactive) | 12.3% (inactive) | 94.1% | 106% | -5.89% (inactive) | 3.17% (inactive)
20 | O=C(CSc1nnc(-c2cnccn2)n1Cc1ccco1)c1ccc(Cl)cc1 | 90% | 81% (inactive) | 90% (inactive) | 105% (inactive) | 80.7% (inactive) | -2.83% (inactive) | 83.5% | 80.7% | -0.78% (inactive) | 6.5% (inactive)
21 | Cc1ccc(-n2ncc3c(N4CCN(c5ccc(F)cc5)CC4)ncnc32)c(C)c1 | 87.5% | 94.5% (inactive) | 87.5% (inactive) | 91.8% (inactive) | 71.4% (inactive) | 31.8% (inactive) | 39.6% | 71.4% | 0.26% (inactive) | -3.55% (inactive)
22 | CCCCn1c(CN(C)Cc2ccccc2)nc2c1c(=O)n(C)c(=O)n2C | 83% | 101% (inactive) | 83% (inactive) | 71.1% (inactive) | 71.6% (inactive) | -7.99% (inactive) | 79.6% | 71.6% | -3.24% (inactive) | -0.63% (inactive)
23 | CCOC(=O)CN1CC23C=CC(O2)C(C(=O)NCc2ccc(F)cc2)C3C1=O (stereo not given) | 88% | 93.5% (inactive) | 88% (inactive) | 102% (inactive) | 98.9% (inactive) | 12.5% (inactive) | 86.4% | 98.9% | -0.38% (inactive) | -0.17% (inactive)
24 | CC(=O)c1ccc(NC(=O)c2cc(CC(C)C)on2)cc1 | 93% | 114% (inactive) | 93% (inactive) | 120% (inactive) | 89.2% (inactive) | -1.95% (inactive) | 91.1% | 89.2% | 6.15% (inactive) | -8.67% (inactive)
25 | CC(C)N(O)C(=O)NC(C)(C)C | 110% | 99% (inactive) | 110% (inactive) | 97.8% (inactive) | 93.8% (inactive) | -5.12% (inactive) | 98.9% | 93.8% | -2.8% (inactive) | 5% (inactive)
26 | Cc1cc2ncn(S(=O)(=O)c3ccc(S(=O)(=O)N4CCOCC4)cc3)c2cc1C | 91.5% | 91.5% (inactive) | 91.5% (inactive) | 102% (inactive) | 98.3% (inactive) | 0.945% (inactive) | 97.3% | 98.3% | -1.47% (inactive) | -7.1% (inactive)
27 | COc1ccccc1C(=O)N1CCN(CCc2ccccc2)CC1 | 102% | 124% (inactive) | 102% (inactive) | 88.2% (inactive) | 103% (inactive) | 3.95% (inactive) | 99.2% | 103% | 0% (inactive) | -4.17% (inactive)
28 | Cc1cc(C)c2oc(=O)cc(CN3CCOCC3)c2c1 | 102% | 97% (inactive) | 102% (inactive) | 87.3% (inactive) | 91.4% (inactive) | 3.58% (inactive) | 87.9% | 91.4% | -6.93% (inactive) | 2.26% (inactive)
